Measured values from ChEMBL document CHEMBL1255417, “Correlation between in vitro activity of posaconazole and in vivo efficacy against Rhizopus oryzae infection in mice” (Antimicrob Agents Chemother, 2010).
Converted amounts (≈) assume the structure as drawn. The source made the active and inactive calls. No cut-off for these calls is given here.

Key:
Rhizopus arrhizus [1] = test: Antifungal activity against drug-susceptible Rhizopus oryzae UTHSC 06-3827 by broth microdilution method; assay type: functional
Method in brief: (§1)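 Posaconazole MIC in ug/ml, determined by broth microdilution following the CLSI guidelines for moulds (M38-A2).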

Rhizopus arrhizus [2] = test: Antifungal activity against drug-susceptible Rhizopus oryzae UTHSC 06-4336 after 24 to 48 hrs; assay type: functional
Method in brief: (§2)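 Minimum fungicidal concentration taken from the broth microdilution plates. From each well with complete inhibition (optically clear), 20 ul is plated on potato dextrose agar. Plates are incubated at 35°C for 24 to 48 h. The MFC is the lowest drug concentration giving no growth.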

Rhizopus arrhizus [3] = test: Antifungal activity against drug-susceptible Rhizopus oryzae UTHSC 03-228 after 24 to 48 hrs; assay type: functional
Rhizopus arrhizus [4] = test: Antifungal activity against drug-susceptible Rhizopus oryzae UTHSC 04-2159 after 24 to 48 hrs; assay type: functional
Method in brief: (§3)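 Minimum fungicidal concentration: 20 µl from each microdilution well showing complete inhibition (optically clear) plated on potato dextrose agar, incubated 35°C for 24 to 48 h; MFC taken as lowest drug concentration giving no growth.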

Rhizopus arrhizus [5] = test: Antifungal activity against drug-intermediate Rhizopus oryzae UTHSC 03-3165 at 5 ug by disk diffusion assay; assay type: functional; conditions: read-out: DIZ
Method in brief: (§4)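 Neo-Sensitabs tablet diffusion on Mueller-Hinton agar, following the guidelines for molds. Tablets were 9 mm in diameter and held 5 µg of drug. The read-out was inhibition zone diameter in mm.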

Rhizopus arrhizus [6] = test: Antifungal activity against drug-susceptible Rhizopus oryzae UTHSC 05-197 at 5 ug by disk diffusion assay; assay type: functional; conditions: read-out: DIZ
Method in brief: (§5)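 Neo-Sensitabs tablet diffusion on Mueller-Hinton agar, following guidelines for molds; 9 mm tablets containing 5 µg posaconazole; inhibition zone diameter measured in mm; zone breakpoints applied at 24 h.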

Rhizopus arrhizus [7] = test: Antifungal activity against drug-susceptible Rhizopus oryzae UTHSC 06-3913 by broth microdilution method; assay type: functional; method in brief: as §1
Rhizopus arrhizus [8] = test: Antifungal activity against drug-susceptible Rhizopus oryzae UTHSC 05-3580 at 5 ug by disk diffusion assay; assay type: functional; conditions: read-out: DIZ
Method in brief: (§6)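 Neo-Sensitabs tablet diffusion on Mueller-Hinton agar, run per the mould guidelines. Tablets are 9 mm in diameter and carry 5 ug posaconazole. The read-out is the inhibition zone diameter in mm.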

Rhizopus arrhizus [9] = test: Antifungal activity against drug-susceptible Rhizopus oryzae UTHSC 05-3111 at 5 ug by disk diffusion assay; assay type: functional; conditions: read-out: DIZ; method in brief: as §6
Rhizopus arrhizus [10] = test: Antifungal activity against drug-intermediate Rhizopus oryzae UTHSC 05-3032 infected in OF1 mouse assessed as increase in mouse survival at 20-30 mg/kg, po bid treated 24 hrs after fungal infection; assay type: functional, organism-based
Method in brief: (§7)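 Survival model in male OF1 mice, 30 g. Mice were immunosuppressed 1 day before infection with cyclophosphamide 200 mg/kg i.p. plus 5-fluorouracil 150 mg/kg i.v., then infected i.v. via lateral tail vein with 2 × 10^4 CFU in 0.2 ml saline. Oral gavage at 10, 20 or 30 mg/kg BID began 24 h post-challenge for 7 days. Ceftazidime 5 mg/day s.c. was given days 1–7. Groups of 10 were checked daily for 20 days; untreated controls.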

Rhizopus arrhizus [11] = test: Antifungal activity against drug-susceptible Rhizopus oryzae UTHSC 05-197 by broth microdilution method; assay type: functional
Method in brief: (§8)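 CLSI broth microdilution for filamentous fungi (M38-A2); MIC recorded in µg/ml against clinical isolates; breakpoints applied at 24 h.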

Rhizopus arrhizus [12] = test: Antifungal activity against drug-susceptible Rhizopus oryzae UTHSC 04-2459 after 24 to 48 hrs; assay type: functional; method in brief: as §3
Rhizopus arrhizus [13] = test: Antifungal activity against drug-susceptible Rhizopus oryzae UTHSC 03-511 infected in OF1 mouse assessed as reduction in kidney fungal load at 10-30 mg/kg, po bid; assay type: functional, organism-based
Method in brief: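 Immunosuppressed male OF1 mice (cyclophosphamide 200 mg/kg i.p. plus 5-fluorouracil 150 mg/kg i.v., day −1) infected i.v. with 2 × 10^4 CFU; oral gavage twice daily from 24 h post-challenge; 10 mice/group killed day 4; kidneys homogenized in 2 ml saline, 10-fold dilutions plated on potato dextrose agar, 24 h at 35°C for CFU.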

Rhizopus arrhizus [14] = test: Antifungal activity against drug-intermediate Rhizopus oryzae UTHSC 05-114 at 5 ug by disk diffusion assay; assay type: functional; conditions: read-out: DIZ; method in brief: as §4
Rhizopus arrhizus [15] = test: Antifungal activity against drug-susceptible Rhizopus oryzae UTHSC 412-546 at 5 ug by disk diffusion assay; assay type: functional; conditions: read-out: DIZ
Rhizopus arrhizus [16] = test: Antifungal activity against drug-susceptible Rhizopus oryzae UTHSC 03-1826 at 5 ug by disk diffusion assay; assay type: functional; conditions: read-out: DIZ; method in brief: as §4
Rhizopus arrhizus [17] = test: Antifungal activity against drug-susceptible Rhizopus oryzae UTHSC 04-1613 after 24 to 48 hrs; assay type: functional; method in brief: as §3
Rhizopus arrhizus [18] = test: Antifungal activity against drug-susceptible Rhizopus oryzae UTHSC 05-3111 by broth microdilution method; assay type: functional; method in brief: as §1
Rhizopus arrhizus [19] = test: Antifungal activity against drug-intermediate Rhizopus oryzae UTHSC 07-365 at 5 ug by disk diffusion assay; assay type: functional; conditions: UTHSC 07-365, read-out: DIZ; method in brief: as §4
Rhizopus arrhizus [20] = test: Antifungal activity against drug-susceptible Rhizopus oryzae UTHSC 06-1301 by broth microdilution method; assay type: functional; method in brief: as §1
Rhizopus arrhizus [21] = test: Antifungal activity against drug-susceptible Rhizopus oryzae UTHSC 04-1613 by broth microdilution method; assay type: functional; method in brief: as §8
Rhizopus arrhizus [22] = test: Antifungal activity against drug-susceptible Rhizopus oryzae UTHSC 03-3110 at 5 ug by disk diffusion assay; assay type: functional; conditions: read-out: DIZ; method in brief: as §5
Rhizopus arrhizus [23] = test: Antifungal activity against drug-susceptible Rhizopus oryzae UTHSC 03-2970 at 5 ug by disk diffusion assay; assay type: functional; conditions: read-out: DIZ; method in brief: as §4
Rhizopus arrhizus [24] = test: Antifungal activity against drug-susceptible Rhizopus oryzae UTHSC 06-4152 after 24 to 48 hrs; assay type: functional; method in brief: as §2
Rhizopus arrhizus [25] = test: Antifungal activity against drug-susceptible Rhizopus oryzae UTHSC 05-3132 at 5 ug by disk diffusion assay; assay type: functional; conditions: read-out: DIZ; method in brief: as §6
Rhizopus arrhizus [26] = test: Antifungal activity against drug-susceptible Rhizopus oryzae UTHSC 06-4152 by broth microdilution method; assay type: functional; method in brief: as §1
Rhizopus arrhizus [27] = test: Antifungal activity against drug-susceptible Rhizopus oryzae UTHSC 06-731 after 24 to 48 hrs; assay type: functional
Rhizopus arrhizus [28] = test: Antifungal activity against drug-susceptible Rhizopus oryzae UTHSC 03-228 at 5 ug by disk diffusion assay; assay type: functional; conditions: read-out: DIZ; method in brief: as §4
Rhizopus arrhizus [29] = test: Antifungal activity against drug-susceptible Rhizopus oryzae UTHSC 06-1301 at 5 ug by disk diffusion assay; assay type: functional; conditions: read-out: DIZ; method in brief: as §6
Rhizopus arrhizus [30] = test: Antifungal activity against drug-susceptible Rhizopus oryzae UTHSC 06-1351 by broth microdilution method; assay type: functional; method in brief: as §1
Rhizopus arrhizus [31] = test: Antifungal activity against drug-intermediate Rhizopus oryzae UTHSC 07-365 infected in OF1 mouse assessed as increase in mouse survival at 20-30 mg/kg, po bid treated 24 hrs after fungal infection; assay type: functional, organism-based; method in brief: as §7
Rhizopus arrhizus [32] = test: Antifungal activity against drug-susceptible Rhizopus oryzae UTHSC 02-439 by broth microdilution method; assay type: functional
Method in brief: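 Broth microdilution MIC in µg/ml, run per the CLSI (formerly NCCLS) guideline for filamentous fungi, M38-A2.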

Rhizopus arrhizus [33] = test: Antifungal activity against drug-susceptible Rhizopus oryzae UTHSC 2868 after 24 to 48 hrs; assay type: functional
Rhizopus arrhizus [34] = test: Antifungal activity against drug-susceptible Rhizopus oryzae UTHSC 04-1613 at 5 ug by disk diffusion assay; assay type: functional; conditions: read-out: DIZ; method in brief: as §5
Rhizopus arrhizus [35] = test: Antifungal activity against drug-susceptible Rhizopus oryzae UTHSC 04-443 by broth microdilution method; assay type: functional; method in brief: as §8

With CC[C@@H]([C@H](C)O)n1ncn(-c2ccc(N3CCN(c4ccc(OC[C@@H]5CO[C@@](Cn6cncn6)(c6ccc(F)cc6F)C5)cc4)CC3)cc2)c1=O [POSACONAZOLE] the MIC (Rhizopus arrhizus [1]) was 1 µg/mL (≈ 1.43 µM), the MFC (Rhizopus arrhizus [2]) was 1 µg/mL (≈ 1.43 µM) and the MFC (Rhizopus arrhizus [3]) was 1 µg/mL (≈ 1.43 µM). For the same molecule, the MFC (Rhizopus arrhizus [4]) was 1 µg/mL (≈ 1.43 µM), the zone of inhibition at 5 µg/disc (Rhizopus arrhizus [5]) was 16 mm and the zone of inhibition at 5 µg/disc (Rhizopus arrhizus [6]) was 21 mm. It also gave an MIC (Rhizopus arrhizus [7]) of 0.5 µg/mL (≈ 0.713 µM), a zone of inhibition at 5 µg/disc (Rhizopus arrhizus [8]) of 25 mm and a zone of inhibition at 5 µg/disc (Rhizopus arrhizus [9]) of 20 mm. The Activity (Rhizopus arrhizus [10]) was “Active”, the MIC (Rhizopus arrhizus [11]) was 0.25 µg/mL (≈ 0.357 µM) and the MFC (Rhizopus arrhizus [12]) was 0.5 µg/mL (≈ 0.713 µM). The Activity (Rhizopus arrhizus [13]) was “Active”, the zone of inhibition at 5 µg/disc (Rhizopus arrhizus [14]) was 15 mm and the zone of inhibition at 5 µg/disc (Rhizopus arrhizus [15]) was 15 mm. The zone of inhibition at 5 µg/disc (Rhizopus arrhizus [16]) was 18 mm, the MFC (Rhizopus arrhizus [17]) was 0.5 µg/mL (≈ 0.713 µM) and the MIC (Rhizopus arrhizus [18]) was 0.25 µg/mL (≈ 0.357 µM). For the same molecule, the zone of inhibition at 5 µg/disc (Rhizopus arrhizus [19]) was 15 mm, the MIC (Rhizopus arrhizus [20]) was 0.5 µg/mL (≈ 0.713 µM) and the MIC (Rhizopus arrhizus [21]) was 0.5 µg/mL (≈ 0.713 µM). It also gave a zone of inhibition at 5 µg/disc (Rhizopus arrhizus [22]) of 17 mm, a zone of inhibition at 5 µg/disc (Rhizopus arrhizus [23]) of 20 mm and an MFC (Rhizopus arrhizus [24]) of 1 µg/mL (≈ 1.43 µM). It also gave a zone of inhibition at 5 µg/disc (Rhizopus arrhizus [25]) of 20 mm, an MIC (Rhizopus arrhizus [26]) of 0.25 µg/mL (≈ 0.357 µM) and an MFC (Rhizopus arrhizus [27]) of 0.5 µg/mL (≈ 0.713 µM). For the same molecule, the zone of inhibition at 5 µg/disc (Rhizopus arrhizus [28]) was 25 mm, the zone of inhibition at 5 µg/disc (Rhizopus arrhizus [29]) was 25 mm and the MIC (Rhizopus arrhizus [30]) was 0.25 µg/mL (≈ 0.357 µM). For the same molecule, the Activity (Rhizopus arrhizus [31]) was “Active”, the MIC (Rhizopus arrhizus [32]) was 0.25 µg/mL (≈ 0.357 µM) and the MFC (Rhizopus arrhizus [33]) was 8 µg/mL (≈ 11.4 µM). It also gave a zone of inhibition at 5 µg/disc (Rhizopus arrhizus [34]) of 22 mm and an MIC (Rhizopus arrhizus [35]) of 0.5 µg/mL (≈ 0.713 µM).
